Assay results taken from ChEMBL document CHEMBL2413015, “Synthesis, evaluation and molecular dynamics study of some new 4-aminopyridine semicarbazones as an antiamnesic and cognition enhancing agents” (Bioorg Med Chem, 2013).

Assays:
[1] = system: Rattus norvegicus; assay: Toxicity in albino rat assessed as mortality upto 100 mg/kg after 30 mins to 48 hrs; format: organism-based; set-up: dose 100 mg/kg; details: in vivo
How it was run: (§1)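 Acute toxicity followed OECD guidelines. Nulliparous, non-pregnant female albino rats (120–150 g) were fasted overnight with water ad libitum. Graded oral doses up to 100 mg/kg were given in 0.3% carboxymethyl cellulose. Rats were observed continuously for 30 min, at 2 h and up to 48 h for behavioural or autonomic changes, tremors, convulsions, salivation, diarrhoea, sleep, lacrimation, cardiovascular signs, feeding and mortality.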

[2] = system: Rattus norvegicus; assay: Toxicity in albino rat assessed as change in normal behavioral response upto 100 mg/kg after 30 mins to 48 hrs; format: organism-based; set-up: dose 100 mg/kg; details: in vivo; how it was run: as §1
[3] = system: Rattus norvegicus; assay: Cognitive enhancing effect in po dosed Wistar rat assessed as reversal of learning impairment measured as transfer latency administered for 8 days by elevated plus maze test; format: functional, organism-based
How it was run: (§2)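 Oral dosing at 5 or 10 mg/kg for 8 days, suspended in 0.3% carboxymethyl cellulose; vehicle-treated controls. Transfer latency on elevated plus maze measured on first and second days of exposure (treatment days 7 and 8). Mean ± SEM, n = 6, one-way ANOVA versus vehicle control.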

[4] = system: Rattus norvegicus; assay: Cognitive enhancing effect in Wistar rat assessed as reversal of learning impairment measured as transfer latency at 10 mg/kg, po for 8 days measured on second day of test by elevated plus maze test (reference value: 66.824 +/- 0.47 seconds); format: functional; how it was run: as §2
[5] = system: Rattus norvegicus; assay: Cognitive enhancing effect in Wistar rat assessed as reversal of learning impairment measured as transfer latency at 5 mg/kg, po for 8 days measured on second day of test by elevated plus maze test (reference value: 66.824 +/- 0.47 seconds); format: functional; how it was run: as §2
[6] = system: Rattus norvegicus; assay: Cognitive enhancing effect in Wistar rat assessed as reversal of learning impairment measured as transfer latency at 10 mg/kg, po for 8 days measured on first day of test by elevated plus maze test (reference value: 70.846 +/- 0.76 seconds); format: functional; how it was run: as §2
[7] = system: Rattus norvegicus; assay: Cognitive enhancing effect in Wistar rat assessed as reversal of learning impairment measured as transfer latency at 5 mg/kg, po for 8 days measured on first day of test by elevated plus maze test (reference value: 70.846 +/- 0.76 seconds); format: functional; how it was run: as §2
[8] = system: Rattus norvegicus; assay: Activity at AChE in Charles Foster rat hypothalamus assessed as substrate hydrolyzed per mg of protein at 10 mg/kg, po for 8 days by Ellman's method (reference value: 40.50 +/- 0.76 mol/min); format: functional
[9] = system: Rattus norvegicus; assay: Activity at AChE in Charles Foster rat hypothalamus assessed as substrate hydrolyzed per mg of protein at 5 mg/kg, po for 8 days by Ellman's method (reference value: 40.50 +/- 0.76 mol/min); format: functional
[10] = system: Rattus norvegicus; assay: Activity at AChE in Charles Foster rat hippocampus assessed as substrate hydrolyzed per mg of protein at 10 mg/kg, po for 8 days by Ellman's method (reference value: 47.50 +/- 0.84 mol/min); format: functional
[11] = system: Rattus norvegicus; assay: Activity at AChE in Charles Foster rat hippocampus assessed as substrate hydrolyzed per mg of protein at 5 mg/kg, po for 8 days by Ellman's method (reference value: 47.50 +/- 0.84 mol/min); format: functional
[12] = system: Rattus norvegicus; assay: Activity at AChE in Charles Foster rat prefrontal cortex assessed as substrate hydrolyzed per mg of protein at 10 mg/kg, po for 8 days by Ellman's method (reference value: 45.83 +/- 0.94 mol/min); format: functional
[13] = system: Rattus norvegicus; assay: Activity at AChE in Charles Foster rat prefrontal cortex assessed as substrate hydrolyzed per mg of protein at 5 mg/kg, po for 8 days by Ellman's method (reference value: 45.83 +/- 0.94 mol/min); format: functional
[14] = system: Rattus norvegicus; assay: Cognitive enhancing effect in Charles Foster rat assessed as reversal of scopolamine-induced amnesia measured as transfer latency at 10 mg/kg, po for 8 days administered 1 hr prior to scopolamine-challenge on day 7 measured on day 8 by elevated plus maze test (reference value: 62.17 +/- 0.47 seconds); format: functional
[15] = system: Rattus norvegicus; assay: Cognitive enhancing effect in Charles Foster rat assessed as reversal of scopolamine-induced amnesia measured as transfer latency at 5 mg/kg, po for 8 days administered 1 hr prior to scopolamine-challenge on day 7 measured on day 8 by elevated plus maze test (reference value: 62.17 +/- 0.47 seconds); format: functional
[16] = system: Rattus norvegicus; assay: (§3) Cognitive enhancing effect in Charles Foster rat assessed as reversal of scopolamine-induced amnesia measured as transfer latency at 10 mg/kg, po for 8 days administered 1 hr prior to scopolamine-challenge on day 7 measured on same day by elevated plus maze test (reference value: 67.83 +/- 0.94 seconds); format: functional
[17] = system: Rattus norvegicus; assay: as §3, with “5” for “10”; format: functional
[18] = biological target: T1, Cholinesterase (Homo sapiens, UniProt P06276); assay: Competitive inhibition of human serum BChE using butyrylthiocholine iodide as substrate by Lineweaver-Burk plot analysis
How it was run: (§4)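 Ellman assay in phosphate buffer pH 8 with a fixed amount of cholinesterase. Thiocholine substrate was varied from below to above, but near, Km, with or without inhibitor. Inhibition type was assigned from Lineweaver–Burk plots.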

[19] = biological target: T2, Acetylcholinesterase (Electrophorus electricus, UniProt O42275); assay: Competitive inhibition of electric eel AChE using acetylthiocholine iodide as substrate by Lineweaver-Burk plot analysis; how it was run: as §4
[20] = Selectivity ratio of IC50 for human serum BChE to IC50 for electric eel AChE
How it was run: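 Ratio of IC50 (BChE) to IC50 (AChE). Both came from Ellman assays at 0.1 M phosphate pH 8.0 and 0.02 unit/mL enzyme: AChE (stock in phosphate buffer) with acetylthiocholine, human serum BChE (stock in 0.1% gelatine) with butyrylthiocholine.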

[21] = biological target: T1, Cholinesterase; assay: Inhibition of human serum BChE using butyrylthiocholine iodide as substrate preincubated for 20 mins prior to substrate addition by Ellman's method
How it was run: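 Human serum BChE was dissolved in 0.1% gelatine. The final mix held 0.1 M phosphate pH 8.0, DTNB, 0.02 unit/mL enzyme and butyrylthiocholine iodide. Five inhibitor concentrations spanning 20–80% inhibition were preincubated with enzyme for 20 min at 37 °C, then substrate was added. Rate was read at 412 nm over 5 min against an enzyme-free blank. Each point was run in triplicate, and IC50 was read graphically from log concentration–% inhibition curves.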

[22] = biological target: T2, Acetylcholinesterase; assay: Inhibition of electric eel AChE using acetylthiocholine iodide as substrate preincubated for 20 mins prior to substrate addition by Ellman's method
[23] = biological target: T1, Cholinesterase; assay: Non competitive inhibition of human serum BChE using butyrylthiocholine iodide as substrate by Lineweaver-Burk plot analysis; how it was run: as §4

T2 sequence (O42275 whole entry): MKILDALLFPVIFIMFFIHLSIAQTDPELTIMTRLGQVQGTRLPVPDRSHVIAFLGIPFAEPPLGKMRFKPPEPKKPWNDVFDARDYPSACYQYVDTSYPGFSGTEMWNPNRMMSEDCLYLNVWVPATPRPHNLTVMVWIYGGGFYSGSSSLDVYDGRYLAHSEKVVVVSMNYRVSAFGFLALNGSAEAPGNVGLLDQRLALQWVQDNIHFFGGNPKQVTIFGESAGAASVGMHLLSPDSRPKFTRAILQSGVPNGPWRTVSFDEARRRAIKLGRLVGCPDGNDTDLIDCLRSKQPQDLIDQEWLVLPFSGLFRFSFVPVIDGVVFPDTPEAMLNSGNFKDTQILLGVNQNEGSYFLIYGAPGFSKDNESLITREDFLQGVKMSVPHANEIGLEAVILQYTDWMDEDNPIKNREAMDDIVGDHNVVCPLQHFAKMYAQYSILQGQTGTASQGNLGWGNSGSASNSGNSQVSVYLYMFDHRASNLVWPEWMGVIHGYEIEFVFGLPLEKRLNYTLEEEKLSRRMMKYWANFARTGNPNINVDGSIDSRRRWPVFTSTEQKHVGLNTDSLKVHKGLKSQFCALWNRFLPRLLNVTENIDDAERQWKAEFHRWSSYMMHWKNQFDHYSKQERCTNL
T1 sequence (P06276 whole entry): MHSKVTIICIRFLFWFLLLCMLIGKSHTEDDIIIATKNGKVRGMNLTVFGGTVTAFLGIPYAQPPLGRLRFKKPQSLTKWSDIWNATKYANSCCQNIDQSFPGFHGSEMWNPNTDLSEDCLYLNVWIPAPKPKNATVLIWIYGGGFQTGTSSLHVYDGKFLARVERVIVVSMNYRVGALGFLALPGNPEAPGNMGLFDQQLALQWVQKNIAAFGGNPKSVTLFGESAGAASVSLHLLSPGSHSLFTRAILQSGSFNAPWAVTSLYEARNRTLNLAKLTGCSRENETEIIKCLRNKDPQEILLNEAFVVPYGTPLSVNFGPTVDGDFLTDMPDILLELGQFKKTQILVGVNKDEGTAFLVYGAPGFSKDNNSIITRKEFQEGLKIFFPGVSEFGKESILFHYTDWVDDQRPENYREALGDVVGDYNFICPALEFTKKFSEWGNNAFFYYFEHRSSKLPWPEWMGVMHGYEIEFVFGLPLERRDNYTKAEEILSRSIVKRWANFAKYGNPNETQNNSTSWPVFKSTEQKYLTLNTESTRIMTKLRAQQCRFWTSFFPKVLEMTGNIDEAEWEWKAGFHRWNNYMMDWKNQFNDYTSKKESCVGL

In the case of O=C(N/N=C/c1ccccc1)Nc1ccncc1, the Activity [1] is reported as “Non-toxic”, the Activity [2] is reported as “Non-toxic” and the Activity [3] is reported as “Dose-dependent effect”. For the same compound, the Time [4] was 51 s, the Time [5] was 53.33 s and the Time [6] was 58.33 s. The Time [7] was 59.17 s, the Activity [8] was 35.83 mol/min and the Activity [9] was 36.5 mol/min. For the same compound, the Activity [10] was 41 mol/min, the Activity [11] was 42.33 mol/min and the Activity [12] was 40.5 mol/min. For the same compound, the Activity [13] was 42.03 mol/min, the Time [14] was 66.17 s and the Time [15] was 69.33 s. For the same compound, the Time [16] was 70.33 s, the Time [17] was 74.17 s and the Ki [18] was 685 µM. It also gave a Ki [19] of 88.6 µM, a Ratio IC50 [20] of 10.3 and an IC50 [21] of 845 µM. For the same compound, the IC50 ([22]; read-out: IC50) was 82.3 µM.
In the case of NNC(=O)Nc1ccncc1, the Activity [1] is reported as “Non-toxic”, the Activity [2] is reported as “Non-toxic” and the Activity [3] is reported as “Dose-dependent effect”. For the same compound, the Time [4] was 59.33 s, the Time [5] was 60.5 s and the Time [6] was 64 s. It also gave a Time [7] of 65 s, an Activity [8] of 37.17 mol/min and an Activity [9] of 37.47 mol/min. The Activity [10] was 43.67 mol/min, the Activity [11] was 44.5 mol/min and the Activity [12] was 42.17 mol/min. The Activity [13] was 42.33 mol/min, the Time [14] was 69.83 s and the Time [15] was 71.83 s. It also gave a Time [16] of 75.5 s, a Time [17] of 78 s and an IC50 [21] of over 1000 µM. For the same compound, the IC50 ([22]; read-out: IC50) was 211 µM.
With COc1ccc(/C=N/NC(=O)Nc2ccncc2)cc1 the Activity [1] was “Non-toxic”, the Activity [2] was “Non-toxic” and the Activity [3] was “Dose-dependent effect”. The Time [4] was 48.67 s, the Time [5] was 50.5 s and the Time [6] was 56.33 s. The Time [7] was 56.17 s, the Activity [8] was 36.83 mol/min and the Activity [9] was 35.17 mol/min. The Activity [10] was 37.5 mol/min, the Activity [11] was 40.33 mol/min and the Activity [12] was 37.83 mol/min. For the same compound, the Activity [13] was 39.5 mol/min, the Time [14] was 63.33 s and the Time [15] was 65.83 s. For the same compound, the Time [16] was 67.83 s, the Time [17] was 70.17 s and the Ki [18] was 624 µM. The Ki [19] was 35.5 µM, the Ratio IC50 [20] was 16.3 and the IC50 [21] was 786 µM. It also gave an IC50 ([22]; read-out: IC50) of 48.3 µM and an IC50 ([22]; read-out: pIC50 (converted)) of 49 µM.
With COc1cc2c(cc1OC)C(=O)C(CC1CCN(Cc3ccccc3)CC1)C2 (configuration not stated) [DONEPEZIL] the Activity [3] was “Dose-dependent effect”, the Time [4] was 37.67 s and the Time [5] was 39.1 s. It also gave a Time [6] of 43.17 s, a Time [7] of 45.14 s and an Activity [8] of 26.82 mol/min. The Activity [9] was 28.54 mol/min, the Activity [10] was 30.86 mol/min and the Activity [11] was 32.38 mol/min. It also gave an Activity [12] of 28.24 mol/min, an Activity [13] of 31.25 mol/min and a Time [14] of 53.86 s. The Time [15] was 55.42 s, the Time [16] was 61.25 s and the Time [17] was 64.2 s.
For O=C(N/N=C/c1ccccc1O)Nc1ccncc1, the Activity [1] was “Non-toxic”, the Activity [2] was “Non-toxic” and the Activity [3] was “Dose-dependent effect”. For the same compound, the Time [4] was 48.15 s, the Time [5] was 49.12 s and the Time [6] was 54.19 s. It also gave a Time [7] of 55.21 s, an Activity [8] of 34.67 mol/min and an Activity [9] of 36.33 mol/min. It also gave an Activity [10] of 36.83 mol/min, an Activity [11] of 39.17 mol/min and an Activity [12] of 37.5 mol/min. The Activity [13] was 39.33 mol/min, the Time [14] was 63.67 s and the Time [15] was 65 s. It also gave a Time [16] of 67.33 s, a Time [17] of 70.17 s and a Ki [23] of 212 µM. For the same compound, the Ki [19] was 25.6 µM, the Ratio IC50 [20] was 7.56 and the IC50 [21] was 246 µM. The IC50 ([22]; read-out: IC50) was 32.5 µM and the IC50 ([22]; read-out: pIC50 (converted)) was 33.1 µM.
